Activity calls are given as the source filed them. No cut-off for these calls is given here.
Assays:
Staphylococcus aureus = test: Growth inhibition of methicillin-resistant Staphylococcus aureus ATCC 43300 at 32 ug/ml after 18 hrs; format: functional; conditions: ATCC 43300, 18 h, read-out: GI
Summary of the method: (§1)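 Mid-log cultures in cation-adjusted Mueller Hinton broth were added at 5×10^5 CFU/mL to wells at a final compound concentration of 32 μg/mL. Plates stood at 37 °C for 18 h. Growth was read by OD600, and % inhibition was computed against media-only and untreated-bacteria controls.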

Escherichia coli = test: Growth inhibition of Escherichia coli ATCC 25922 at 32 ug/ml after 18 hrs; format: functional; conditions: ATCC 25922, 18 h, read-out: GI
Summary of the method: (§2)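 Mid-log cultures were prepared as above and seeded at 5×10^5 CFU/mL with compound at a final 32 μg/mL, then held static at 37 °C for 18 h. Growth was read as OD600. Percent inhibition was calculated against media-only and bacteria-only controls on the same plate.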

Klebsiella pneumoniae = test: Growth inhibition of multidrug-resistant Klebsiella pneumoniae ATCC 700603 at 32 ug/ml after 18 hrs; format: functional; conditions: ATCC 700603, 18 h, read-out: GI; summary of the method: as §1
Pseudomonas aeruginosa = test: Growth inhibition of Pseudomonas aeruginosa ATCC 27853 at 32 ug/ml after 18 hrs; format: functional; conditions: ATCC 27853, 18 h, read-out: GI; summary of the method: as §2
Acinetobacter baumannii = test: Growth inhibition of Acinetobacter baumannii ATCC 19606 at 32 ug/ml after 18 hrs; format: functional; conditions: ATCC 19606 = CIP 70.34 = JCM 6841, 18 h, read-out: GI; summary of the method: as §2
Cryptococcus neoformans = test: Growth inhibition of Cryptococcus neoformans H99 ATCC 208821 at 32 ug/ml after 24 hrs by resazurin dye-based microspectrophotometric assay; format: functional; conditions: var. grubii H99 ATCC 208821, 24 h, read-out: GI
Summary of the method: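 Yeasts were grown 3 days on YPD agar at 30 °C, suspended from five colonies and diluted in YNB broth to a final 2.5×10^3 CFU/mL. Compound at a final 32 μg/mL; incubated 24 h at 35 °C without shaking. C. albicans was read at OD530. C. neoformans was read as OD600–570 after resazurin (0.001% final) and a further 2 h at 35 °C. Fluconazole was the standard.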

Candida albicans = test: Growth inhibition of Candida albicans ATCC 90028 at 32 ug/ml after 24 hrs by OD530 light-scattering microspectrophotometric method; conditions: ATCC 90028, 24 h, read-out: GI
[1] = Hemolytic activity against human RBC at 50 uM after 1 hr by Drabkin's assay relative to control; format: ADME, cell-based, Erythrocyte; conditions: human red blood cells (erythrocytes), read-out: Activity
[2] = Hemolytic activity against human RBC at 25 uM after 1 hr by Drabkin's assay relative to control; format: ADME, cell-based, Erythrocyte; conditions: human red blood cells (erythrocytes), read-out: Activity
[3] = Hemolytic activity against human RBC at 12.5 uM after 1 hr by Drabkin's assay relative to control; format: ADME, cell-based, Erythrocyte; conditions: human red blood cells (erythrocytes), read-out: Activity
[4] = Hemolytic activity against human RBC at 6.25 uM after 1 hr by Drabkin's assay relative to control; format: ADME, cell-based, Erythrocyte; conditions: human red blood cells (erythrocytes), read-out: Activity
[5] = Hemolytic activity against human RBC at 3.125 uM after 1 hr by Drabkin's assay relative to control; format: ADME, cell-based, Erythrocyte; conditions: human red blood cells (erythrocytes), read-out: Activity
[6] = Hemolytic activity against human RBC at 1.56 uM after 1 hr by Drabkin's assay relative to control; format: ADME, cell-based, Erythrocyte; conditions: human red blood cells (erythrocytes), read-out: Activity
[7] = Hemolytic activity against human RBC at 0.78 uM after 1 hr by Drabkin's assay relative to control; format: ADME, cell-based, Erythrocyte; conditions: human red blood cells (erythrocytes), read-out: Activity
[8] = Hemolytic activity against human RBC at 0.39 uM after 1 hr by Drabkin's assay relative to control; format: ADME, cell-based, Erythrocyte; conditions: human red blood cells (erythrocytes), read-out: Activity
[9] = Hemolytic activity against human RBC at 100 uM after 1 hr by Drabkin's assay relative to control; format: ADME, cell-based, Erythrocyte; conditions: human red blood cells (erythrocytes), read-out: Activity
Erythrocyte = test: Hemolytic activity against human RBC after 1 hr by Drabkin's assay; format: ADME, cell-based
Lipid bilayer = test: Induction of pore formation in POPC vesicles at 20 uM after 3 hrs by carboxyfluorescein dye leakage assay; conditions: in the assay text read “after 3 mins” for “after 3 hrs”
Summary of the method: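 POPC or DOPC liposomes were hydrated in 10 mM HEPES, 100 mM KCl, pH 7.4, containing 50 mM carboxyfluorescein. Size was checked by dynamic light scattering, and vesicles were used at 2.2×10^10 per mL. Peptide at 20 μM was equilibrated with vesicles for 3 min, and dye leakage was measured.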

SMILES | inhibition of growth at 32 µg/mL (Staphylococcus aureus) [%] | inhibition of growth at 32 µg/mL (Escherichia coli) [%] | inhibition of growth at 32 µg/mL (Klebsiella pneumoniae) [%] | inhibition of growth at 32 µg/mL (Pseudomonas aeruginosa) [%] | inhibition of growth at 32 µg/mL (Acinetobacter baumannii) [%] | inhibition of growth at 32 µg/mL (Cryptococcus neoformans) [%] | inhibition of growth at 32 µg/mL (Candida albicans) [%] | hemolysis at 1 h, 50 µM [1] [%] | hemolysis at 1 h, 25 µM [2] [%] | hemolysis at 1 h, 12.5 µM [3] [%] | hemolysis at 1 h, 6.25 µM [4] [%] | hemolysis at 1 h, 3.125 µM [5] [%] | hemolysis at 1 h, 1.56 µM [6] [%] | hemolysis at 1 h, 0.78 µM [7] [%] | hemolysis at 1 h, 0.39 µM [8] [%] | hemolysis at 1 h, 100 µM [9] [%] | Activity (Erythrocyte) | Activity (Lipid bilayer)
CC(C)(C)OC(=O)[C@@H]1CCCN1C(=O)N1CCCN1C(=O)[C@@H]1CCCN1C(=O)N1CCCN1C(=O)[C@@H]1CCCN1C(=O)N1CCCN1C(=O)[C@@H]1CCCN1C(=O)N1CCCN1C(=O)[C@@H]1CCCN1C(=O)N1CCCN1C(=O)[C@@H]1CCCN1C(=O)N1CCCN1C(=O)[C@@H]1CCCN1C(=O)N1CCCN1C(=O)[C@@H]1CCCN1C(=O)N1CCCN1 [listing 1 of 2 here] | 20.7 | 5.27 | 5.27 | -8.18 | 17.8 | -3.43 | 2.92 | – | – | – | – | – | – | – | – | – | – | –
CC(C)(C)OC(=O)[C@@H]1CCCN1C(=O)N1CCCN1C(=O)[C@@H]1CCCN1C(=O)N1CCCN1C(=O)[C@@H]1CCCN1C(=O)N1CCCN1C(=O)[C@@H]1CCCN1C(=O)N1CCCN1C(=O)[C@@H]1CCCN1C(=O)N1CCCN1C(=O)[C@@H]1CCCN1C(=O)N1CCCN1C(=O)[C@@H]1CCCN1C(=O)N1CCCN1C(=O)[C@@H]1CCCN1C(=O)N1CCCN1.Cl | – | – | – | – | – | – | – | 0 | -0.271 | 0.181 | 0 | -0.361 | 0 | -0.903 | -0.181 | -0.181 | Dose-dependent effect | –
O=CN1CCCN1C(=O)N1CCC[C@H]1C(=O)N1CCCN1C(=O)N1CCC[C@H]1C(=O)N1CCCN1C(=O)N1CCC[C@H]1C(=O)N1CCCN1C(=O)N1CCC[C@H]1C(=O)N1CCCN1C(=O)N1CCC[C@H]1C(=O)NCCO | – | – | – | – | – | – | – | -0.361 | 0 | -0.913 | -0.361 | 0.02 | -0.452 | 0.08 | 0.361 | -0.251 | Dose-dependent effect | inactive
Cl.O=C(OCc1ccccc1)N1CCCN1C(=O)[C@@H]1CCCN1C(=O)N1CCCN1C(=O)[C@@H]1CCCN1C(=O)N1CCCN1C(=O)[C@@H]1CCCN1C(=O)N1CCCN1C(=O)[C@@H]1CCCN1 | 23.8 | 0.27 | 0.27 | -10.1 | 34.9 | -1.33 | 4.48 | -0.013 | – | – | – | – | – | – | – | 0.045 | Dose-dependent effect | –
O=C(OCc1ccccc1)N1CCCN1C(=O)[C@@H]1CCCN1C(=O)N1CCCN1C(=O)[C@@H]1CCCN1C(=O)N1CCCN1C(=O)[C@@H]1CCCN1C(=O)N1CCCN1C(=O)[C@@H]1CCCN1C(=O)N1CCCN1C(=O)[C@@H]1CCCN1C(=O)N1CCCN1C(=O)[C@@H]1CCCN1C(=O)N1CCCN1C(=O)[C@@H]1CCCN1C(=O)N1CCCN1C(=O)[C@@H]1CCCN1 | 28.6 | 14.8 | 14.8 | -2.53 | 38.4 | 0.967 | 4.07 | – | – | – | – | – | – | – | – | – | – | inactive
CC(C)(C)OC(=O)[C@@H]1CCCN1C(=O)N1CCCN1C(=O)[C@@H]1CCCN1C(=O)N1CCCN1C(=O)[C@@H]1CCCN1C(=O)N1CCCN1C(=O)[C@@H]1CCCN1C(=O)N1CCCN1 | 5.04 | 4.06 | 4.07 | 4.45 | -8.79 | -4.84 | 4.64 | – | – | – | – | – | – | – | – | – | Dose-dependent effect | inactive
CC(C)(C)OC(=O)N1CCC[C@H]1C(=O)N1CCCN1C(=O)N1CCC[C@H]1C(=O)N1CCCN1C(=O)N1CCC[C@H]1C(=O)N1CCCN1C(=O)N1CCC[C@H]1C(=O)N1CCCN1C(=O)OCc1ccccc1 | – | – | – | – | – | – | – | -0.379 | 0.227 | 0.038 | -0.152 | 0.038 | 0.189 | 0.189 | 0.227 | 0 | Dose-dependent effect | –
CC(C)(C)OC(=O)N1CCC[C@H]1C(=O)N1CCCN1C(=O)N1CCC[C@H]1C(=O)N1CCCN1C(=O)N1CCC[C@H]1C(=O)N1CCCN1C(=O)N1CCC[C@H]1C(=O)N1CCCN1 | 28.3 | 4.51 | 4.51 | -4.17 | 7.37 | -0.655 | 3.56 | 0.061 | – | – | – | – | – | – | – | 0.723 | Dose-dependent effect | –
O=C([C@@H]1CCCN1C(=O)N1CCCN1C(=O)[C@@H]1CCCN1C(=O)N1CCCN1C(=O)[C@@H]1CCCN1C(=O)N1CCCN1C(=O)[C@@H]1CCCN1C(=O)N1CCCN1C(=O)[C@@H]1CCCN1C(=O)N1CCCN1C(=O)[C@@H]1CCCN1C(=O)N1CCCN1C(=O)[C@@H]1CCCN1C(=O)N1CCCN1C(=O)[C@@H]1CCCN1)N1CCCN1 | 22.8 | 1.9 | 1.9 | -6.95 | -4.27 | -2.7 | 2.38 | – | – | – | – | – | – | – | – | – | – | –
CC(C)(C)OC(=O)[C@@H]1CCCN1C(=O)N1CCCN1C(=O)[C@@H]1CCCN1C(=O)N1CCCN1C(=O)[C@@H]1CCCN1C(=O)N1CCCN1C(=O)[C@@H]1CCCN1C(=O)N1CCCN1C(=O)[C@@H]1CCCN1C(=O)N1CCCN1C(=O)[C@@H]1CCCN1C(=O)N1CCCN1C(=O)[C@@H]1CCCN1C(=O)N1CCCN1C(=O)[C@@H]1CCCN1C(=O)N1CCCN1 [listing 2 of 2 here] | – | – | – | – | – | – | – | – | – | – | – | – | – | – | – | – | – | inactive
CN1CCCN1C(=O)[C@@H]1CCCN1C(=O)N1CCCN1C(=O)[C@@H]1CCCN1C(=O)N1CCCN1C(=O)[C@@H]1CCCN1C(=O)N1CCCN1C(=O)[C@@H]1CCCN1C(=O)N1CCCN1C(=O)[C@@H]1CCCN1C(=O)N1CCCN1C(=O)[C@@H]1CCCN1C(=O)N1CCCN1C(=O)[C@@H]1CCCN1C(=O)N1CCCN1C(=O)[C@@H]1CCCN1C(=O)N1CCCN1C(=O)OCc1ccccc1 | 25.1 | 3.93 | 3.93 | -3.91 | -6.74 | -5.68 | 3.49 | – | – | – | – | – | – | – | – | – | – | –

Source: ChEMBL document CHEMBL4196059, “Design, synthesis, and biological evaluation of stable β6.3-Helices: Discovery of non-hemolytic antibacterial peptides” (Eur J Med Chem, 2018)
